Assay results from ChEMBL document CHEMBL1154400, “Pharmacokinetics of single- and multiple-dose oral clarithromycin in soft tissues determined by microdialysis” (Antimicrob Agents Chemother, 2007).

How the values were obtained:
[1] = AUC (0 to 24 hrs) in fasting human plasma at 250 mg, po; type: ADME, organism-based; design: dose 250 mg, time < 24 hr, route oral
Outline: (§1)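 Healthy male volunteers aged 25-37 y, fasting; single oral 250 mg tablet after 60-min probe equilibration. Microdialysis probes in skeletal muscle and subcutaneous adipose tissue, perfused with Ringer's at 1.5 µl/min; dialysate and antecubital venous blood sampled every 20 min to 4 h, then every 30 min to 8 h. HPLC assay. Interstitial concentration = 100 x Cdialysate/recovery.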

[2] = Cmax in fasting human interstitial-space fluid of skeletal muscle at 250 mg, po; type: ADME, organism-based, Muscle tissue; design: dose 250 mg, route oral; outline: as §1
[3] = Total clearance in human plasma at 500 mg, po, bid for 3 to 5 days; type: ADME, organism-based
[4] = Ratio of AUC (0 to 24 hrs) in human interstitial-space fluid of skeletal muscle to free AUC (0 to 24 hrs) in human plasma at 500 mg, po bid
[5] = AUC (0 to 24 hrs) in fasting human interstitial-space fluid of subcutaneous adipose tissue at 250 mg, po; type: ADME, organism-based; outline: as §1
[6] = Cmax in fasting human interstitial-space fluid of subcutaneous adipose tissue at 250 mg, po; type: ADME, organism-based; outline: as §1
[7] = system: Homo sapiens; test: Free AUC (0 to 8 hrs) in fasting human plasma at 250 mg, po; type: ADME, organism-based; settings: in vivo
Outline: (§2)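 Free plasma concentrations obtained by applying each volunteer's measured protein binding to total plasma concentrations, measured by HPLC after the 250 mg single dose or the 500 mg b.i.d. steady-state dose, with sampling over 8 h.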

[8] = Cmax in fasting human plasma at 250 mg, po; type: ADME, organism-based; design: dose 250 mg, route oral; outline: as §1
[9] = system: Homo sapiens; test: Free AUC (0 to 24 hrs) in human plasma at 500 mg, po, bid for 3 to 5 days; type: ADME, organism-based; settings: in vivo; outline: as §2
[10] = AUC (0 to 8 hrs) in human interstitial-space fluid of skeletal muscle at 500 mg, po, bid for 3 to 5 days; type: ADME, organism-based, Muscle tissue; design: dose 500 mg, time < 8 hr, route oral
Outline: (§3)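 Oral clarithromycin 500 mg b.i.d. for 3-5 days, starting 12 h after a single 250 mg dose; last dose given supervised on the morning of day 2 after a baseline blood draw and a 2-h trough dialysate. Sampling as on day 1: microdialysis of muscle and adipose tissue plus venous plasma over 8 h, HPLC. Dialysate concentrations corrected for individual recovery.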

[11] = Drug uptake in human adipose tissue assessed as in vivo drug recovery by microdialysis; type: ADME, organism-based
Outline: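 Retrodialysis after the 8-h sampling: clarithromycin 5 mg/liter added to the Ringer's perfusate (1.5 µl/min). Recovery (%) = 100 - 100 x Cdialysate/Cperfusate, taken as the mean of two measurements per subject, in muscle and adipose tissue probes.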

[12] = Terminal half life in human interstitial-space fluid of skeletal muscle at 500 mg, po, bid for 3 to 5 days; type: ADME, organism-based, Muscle tissue; settings: read-out: beta t1/2 (converted); outline: as §3
[13] = Total clearance in fasting human plasma at 250 mg, po; type: ADME, organism-based
[14] = Tmax in fasting human plasma at 250 mg, po; type: ADME, organism-based; outline: as §1
[15] = Terminal half life in fasting human plasma unbound fraction at 250 mg, po; type: ADME, organism-based; settings: read-out: beta t1/2 (converted); outline: as §2
[16] = Protein binding in human plasma at 250 mg, po; type: ADME, organism-based; settings: read-out: PPB (converted)
Outline: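 Plasma ultrafiltration done for each volunteer on samples taken 80 and 180 min post-dose, after both the single dose and at steady state. 300 µl aliquots spun through 5,000-MW-cutoff regenerated-cellulose filters at 5,000 x g, 30 min, ambient temperature. Ultrafiltrate concentrations corrected for 5% mean membrane binding. Binding (%) = 100 - 100 x Cultrafiltrate corr/Cplasma total.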

[17] = AUC (0 to 8 hrs) in human plasma at 500 mg, po, bid for 3 to 5 days; type: ADME, organism-based; design: dose 500 mg, time < 8 hr, route oral; outline: as §3
[18] = AUC (0 to 24 hrs) in human interstitial-space fluid of subcutaneous adipose tissue at 500 mg, po, bid for 3 to 5 days; type: ADME, organism-based; outline: as §3
[19] = AUC (0 to 8 hrs) in fasting human plasma at 250 mg, po; type: ADME, organism-based; design: dose 250 mg, time < 8 hr, route oral; outline: as §1
[20] = Terminal half life in human subcutaneous interstitial-space fluid of adipose tissue at 500 mg, po, bid for 3 to 5 days; type: ADME, organism-based; settings: read-out: beta t1/2 (converted); outline: as §3
[21] = system: Homo sapiens; test: Volume of distribution at terminal phase in fasting human plasma at 250 mg, po; type: ADME, organism-based; settings: in vivo
Outline: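 Single oral 250 mg tablet given to fasting healthy male volunteers (n=7, 25–37 y). Venous plasma (lithium heparin) was sampled every 20 min over 0–4 h and every 30 min over 4–8 h, then analysed by reverse-phase HPLC. Vz = dose × F/(AUC0-∞ × kel), with bioavailability F set at 55%. AUC was calculated by the linear trapezoidal rule.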

[22] = system: Homo sapiens; test: Free AUC (0 to 8 hrs) in human plasma at 500 mg, po, bid for 3 to 5 days; type: ADME, organism-based; settings: in vivo; outline: as §2
[23] = system: Homo sapiens; test: Free Cmax in fasting human plasma at 250 mg, po; type: ADME, organism-based; settings: in vivo; outline: as §2
[24] = system: Homo sapiens; test: Free Cmax in human plasma at 500 mg, po, bid for 3 to 5 days; type: ADME, organism-based; settings: in vivo; outline: as §2
[25] = Terminal half life in fasting human interstitial-space fluid of skeletal muscle at 250 mg, po; type: ADME, organism-based, Muscle tissue; settings: read-out: beta t1/2 (converted); outline: as §1
[26] = Tmax in human interstitial-space fluid of subcutaneous adipose tissue at 500 mg, po, bid for 3 to 5 days; type: ADME, organism-based; outline: as §3

AUC(0-t) at 24 h [1]: 4450 ng·h/mL
Cmax [2]: 80 ng/mL
CL/F [3]: 312 mL/min
Kp uu [4]: 0.41
AUC(0-t) [5]: 350 ng·h/mL
Cmax [6]: 70 ng/mL
fAUC [7]: 990 ng·h/mL
Cmax [8]: 1090 ng/mL
fAUC [9]: 5850 ng·h/mL
AUC at 8 h [10]: 920 ng·h/mL
Activity [11]: 57.7%
half-life [12]: 3.8 h
CL/F [13]: 620 mL/min
Tmax [14]: 2.6 h
half-life [15]: 1.9 h
fraction unbound [16]: 0.287
AUC at 8 h [17]: 10600 ng·h/mL
AUC [18]: 2220 ng·h/mL
AUC(0-t) at 8 h [19]: 3630 ng·h/mL
half-life [20]: 3.4 h
Vbeta [21]: 94 L
fAUC [22]: 2260 ng·h/mL
fCmax [23]: 0.31 mg/L
fCmax [24]: 0.58 mg/L
half-life [25]: 3.1 h
Tmax [26]: 4 h
Structure (SMILES): CC[C@H]1OC(=O)[C@H](C)[C@@H](O[C@H]2C[C@@](C)(OC)[C@@H](O)[C@H](C)O2)[C@H](C)[C@@H](O[C@@H]2O[C@H](C)C[C@H](N(C)C)[C@H]2O)[C@](C)(OC)C[C@@H](C)C(=O)[C@H](C)[C@@H](O)[C@]1(C)O [CLARITHROMYCIN]
